In the RNAGym collection of RNA variant scans (doi:10.1101/gad.245936.114) one finds nonsense suppression data, which are given here for 167 variants.

Variants at the floor of the assay were thinned out.

B1: tRNA (parent)
chain: CUCUCGGUAGCCAAGUUGGUUUAAGGCGCAAGACUUUAAUUUAUCACUACGAAAUCUUGAGAUCGGGCGUUCGACUCGCCCCCGGGAGAUUUUUUCCUCGAGCAA

The variants in the data set derive from B1. Description: nonsense suppression (GFP-seq) (ratio to wild type); higher = more function; SUP4oc tRNA, yeast GFP reporter sort-seq. In short, it runs like this: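 Each variant's nonsense suppression (GFPSEQ) is a cell-share-weighted bin median GFP/RFP relative to the unmutated parent tRNA. Yeast with genome-integrated tRNA variants from a ~3% random-mutation library, a galactose-driven GFP ochre reporter and RFP were grown in raffinose/galactose medium with 80 mg/L adenine, then sorted into GFP/RFP bins for Illumina sequencing. Variants needed ≥100 reads and ≥30 cells.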
Regarding A9G A60C, the nonsense suppression is no more than 0.026.
Consider A9G A60G, for which the nonsense suppression is 0.222.
Turning to G10C U71A A74U A87C, the nonsense suppression was no more than 0.026.
With U8G U17G G69U C80G, the nonsense suppression is no more than 0.026.
Under A9G A23G U70G A89G stands no more than 0.026; under A9C C75A G88A, no more than 0.026; under A9G A13C, 0.183.
Take A9G A13G: the nonsense suppression came out at 0.205.
In the case of A9G U63C A74U C75U C79U, the nonsense suppression is no more than 0.026.
Regarding A9C C34U U58G G78C, the nonsense suppression is no more than 0.026.
Consider A9C U20A, for which the nonsense suppression came to 0.183.
As for A9G C29U, the nonsense suppression was found to be 0.2.
For the variant A9G A24G, the nonsense suppression stood at 0.0517.
G10A A60C G66C G78A: the nonsense suppression is no more than 0.026.
Take A9G A33U C34G U71A: the nonsense suppression was no more than 0.026.
With A9G U16C G18U, the nonsense suppression was no more than 0.026.
On to U8G G15C, for which the nonsense suppression was no more than 0.026.
As to A9G G61C, the nonsense suppression was determined as 1.06.
With A9G G61U, the nonsense suppression was determined as 1.1.
On to C11G A31G, for which the nonsense suppression is no more than 0.026.
In the case of C11G A31U, the nonsense suppression is no more than 0.026.
Regarding A9C U21A A31G U71C, the nonsense suppression was no more than 0.026.
As to A9C C12U, the nonsense suppression worked out at 0.186.
For G10C U35A G66C G85U the value was no more than 0.026; for C11U A31G C77G, no more than 0.026; for G10A U70C G78C A89C, no more than 0.026.
On to C11G G26C, for which the nonsense suppression stood at 0.359.
As for A9G A74C, the nonsense suppression worked out at 0.0286.
As to A9U C72G, the nonsense suppression was found to be 0.0446.
Under A9G G61A A87G stands 0.188; under A9C U20C C75A, 0.566.
For A9C U20G G61U C68U the value was no more than 0.026; for A9C C12U A23C A87U, no more than 0.026; for C11U G28A A33G, no more than 0.026.
Take A9U G61C: the nonsense suppression was 0.197.
On to A9U G61A, for which the nonsense suppression worked out at 0.195.
For A9U G61U the value was 0.573.
As to A9U U57G G65C, the nonsense suppression is no more than 0.026.
For G10C C79U the value was no more than 0.026; for G10A C11U C64U, no more than 0.026; for A9U A60U, 0.0653.
For A9G U20G C75G the value was 0.831.
Consider A9U A13U A24G, for which the nonsense suppression was 0.212.
On to C11U U55A G61C G88C, for which the nonsense suppression was no more than 0.026.
In the case of A9U U35G G73A A74U, the nonsense suppression was no more than 0.026.
For the variant G10U U21C A74U, the nonsense suppression was no more than 0.026.
C11U U63G: the nonsense suppression came out at 0.034.
For G10A A14C C82A, the nonsense suppression is no more than 0.026.
With C11U G18U U58G, the nonsense suppression is no more than 0.026.
Turning to A9U G84U, the nonsense suppression is 0.0747.
For the variant A9U G84A, the nonsense suppression worked out at 0.138.
G10A C27U: the nonsense suppression was no more than 0.026.
As for A9C A31G C68G G86A, the nonsense suppression is no more than 0.026.
For A9U U63C the value was 0.0507.
Under A9C A30U stands 0.0886; under A9C A30G, 0.171; under G10A G78A, 0.0314.
On to G10A G78U, for which the nonsense suppression amounted to 0.0324.
On to G10U A14U, for which the nonsense suppression turned out to be 0.19.
For the variant C11G A30G G67U, the nonsense suppression is no more than 0.026.
As for C11A G26C G66U, the nonsense suppression is no more than 0.026.
For A9U G28A C75U, the nonsense suppression is 0.0978.
Take A9G: the nonsense suppression was 0.45.
As to A9C, the nonsense suppression was 1.05.
For the variant A9U, the nonsense suppression was determined as 0.802.
Under A9C G73A stands 0.215; under A9G U76A, 0.103.
Turning to G10U A31G, the nonsense suppression is no more than 0.026.
As to G10A C72A C80A, the nonsense suppression is no more than 0.026.
Regarding A9U A14U, the nonsense suppression came to 0.0588.
Under A9U A24G stands 0.0422.
On to A9G A14G, for which the nonsense suppression is 0.0311.
For the variant C11A A54C G59A U71C C80A G88C, the nonsense suppression was no more than 0.026.
For G10C G25C G61C U71A the value was no more than 0.026; for A9C U76C, 0.929; for C12A A31G, 0.0261.
For C11G C72G the value was no more than 0.026.
Consider A9C A13U A60U, for which the nonsense suppression was determined as 1.16.
On to A9G U71C, for which the nonsense suppression was determined as 0.0266.
C11A G66C: the nonsense suppression was no more than 0.026.
For A9G C11U, the nonsense suppression was determined as 0.0313.
As to U8G C56U, the nonsense suppression is no more than 0.026.
For A9G U17C U22C, the nonsense suppression came out at 0.133.
With G10A G59A, the nonsense suppression is no more than 0.026.
Under A9C U21C A24U U63A G69U stands no more than 0.026.
G10U C27A: the nonsense suppression is 0.119.
As to A9U G86A, the nonsense suppression stood at 0.0496.
Consider A9C U22G, for which the nonsense suppression amounted to 0.878.
A9C U22A: the nonsense suppression came to 0.709.
With A9C A13G, the nonsense suppression is 0.0462.
Consider A9C A13C, for which the nonsense suppression worked out at 1.15.
Regarding A9G U21C A60U, the nonsense suppression was no more than 0.026.
With A9G A30U, the nonsense suppression turned out to be 0.163.
Take A9G A30G: the nonsense suppression came to 0.466.
As for A9C G85U, the nonsense suppression worked out at 0.04.
Turning to U8G G67C G85C, the nonsense suppression was no more than 0.026.
Under C11G A30U stands no more than 0.026.
In the case of A9G A33C G66U, the nonsense suppression was no more than 0.026.
Regarding A9G A31G, the nonsense suppression was 0.259.
Under A9U G88A stands 0.0329; under A9C G69A, no more than 0.026; under G10U G18A C75U, no more than 0.026.
For C11U C12A G88A the value was no more than 0.026.
As to C11A U71C A89G, the nonsense suppression is no more than 0.026.
Regarding A9G G10U C80U A87C, the nonsense suppression was no more than 0.026.
Consider C11G C12U G61C, for which the nonsense suppression is no more than 0.026.
A9C G61C: the nonsense suppression is 0.791.
For C11G U17C U21C U63C the value was no more than 0.026; for A9U U57G C77A G85A, no more than 0.026.
Under C11G G26C A30C stands no more than 0.026.
Regarding C11U G78U, the nonsense suppression is no more than 0.026.
For A9G U22A the value was 0.212; for A9G U22C, 0.323.
For A9G U22G, the nonsense suppression came out at 0.254.
For A9U G15A the value was 0.0449.
On to C11A G25C G61C, for which the nonsense suppression was no more than 0.026.
For A9G C68U the value was 0.153; for G10C G73C A87U, no more than 0.026.
For G10A A60U C68A, the nonsense suppression is no more than 0.026.
A9U A13U: the nonsense suppression came out at 0.819.
Under C11A A60C stands no more than 0.026.
As for A9G G84U, the nonsense suppression was determined as 0.0539.
In the case of A9G G84A, the nonsense suppression stood at 0.0699.
As to A9C C68U G78C, the nonsense suppression worked out at 0.0334.
For G10A G28C G61C the value was no more than 0.026; for C11U U70G C79A, no more than 0.026.
For the variant C11U C68A U76C C83G, the nonsense suppression is no more than 0.026.
For A9C U35A the value was no more than 0.026; for G10C G15C U20G, no more than 0.026; for G10C C29G C79U, no more than 0.026.
On to A9C G18A A31C A54C A62U G69C G88C, for which the nonsense suppression is no more than 0.026.
For the variant G10C G15U A33U, the nonsense suppression is no more than 0.026.
For G10A A33C C34U the value was no more than 0.026; for A9U U21G U22C, no more than 0.026; for G10C G19U C64G, no more than 0.026.
On to U8G G26A C56U C64G G66U G78U A89U, for which the nonsense suppression was no more than 0.026.
Turning to C11A C12U G59A U71A, the nonsense suppression was no more than 0.026.
For A9U G28C G85A, the nonsense suppression came to 0.0603.
On to G10U A13C, for which the nonsense suppression is 0.0296.
Turning to C11A G61A, the nonsense suppression came out at 0.22.
In the case of A9C A13G U55A G73U, the nonsense suppression was no more than 0.026.
For C11A A14G U63C the value was no more than 0.026; for C11A U71C, no more than 0.026; for C11A U71A, no more than 0.026.
Under C11U G85C A87G stands no more than 0.026; under A9U C81U, 0.0272.
On to A9U C81A, for which the nonsense suppression is no more than 0.026.
Regarding C11U G19U C64A, the nonsense suppression is no more than 0.026.
As for G10A C64G, the nonsense suppression is no more than 0.026.
Take C11U A30G A31U U35G G67C U76C: the nonsense suppression was no more than 0.026.
Under C11U C75A stands 0.168; under C11A U63G, no more than 0.026.
Under A9G G15C stands 0.173.
For A9G G15U the value was 0.0374; for C11G G15U G78C, no more than 0.026; for U8G G73C, no more than 0.026.
As for A9C C68U, the nonsense suppression came to 0.765.
For G10A A24C G85U the value was no more than 0.026; for A9G G61U C75G, 1.12; for G10U U55C, 0.0469.
Turning to A9G U17C, the nonsense suppression is 0.113.
On to A9G U17A, for which the nonsense suppression is 0.92.
With A9U G78A, the nonsense suppression was 0.0365.
Consider G10U A30C U57C U63C, for which the nonsense suppression is no more than 0.026.
A9G G28A G61A: the nonsense suppression was 1.24.
For A9C C34G, the nonsense suppression is no more than 0.026.
For A9U G10A the value was 0.0292.
